The source of these data is ChEMBL document CHEMBL1123346, “Pyrimidinones. 3. N-substituted 6-phenylpyrimidinones and pyrimidinediones with diuretic/hypotensive and antiinflammatory activity” (J Med Chem, 1986).

Series [1] has as its system Rattus norvegicus. The series is described as follows: Blood pressure change in rats after oral administration of 50 mg/kg dose after 24 hours. It counts as functional. A digest of the protocol:
(§1)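 Restrained female Sprague–Dawley rats with indwelling aortic cannulas exteriorized at the nape; direct arterial pressure via transducer, mean pressure by electrical integration of phasic pressure. Readings before and 4 and 24 h after oral dosing (carboxymethylcellulose suspension, 10 mL/kg). Value is change in mean arterial pressure, averaged over two animals.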

The species named for series [2] is Rattus norvegicus. The series is described as follows: Diuretic activity in rats. The class given is functional, Urine. In a few lines:
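Male rats (~160 g) fasted 24 h, water withheld 1.5 h, both withheld during test. Gavage 25 mL/kg 0.9% saline with 0.5% carboxymethylcellulose containing compound at 40 mg/kg; urine collected 5 h in metabolism cages. Two-stage test, T/C urine volume per stage; active if product of stage T/Cs ≥3.34.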

The subject of series [3] is Rattus norvegicus. The series is described as follows: Blood pressure change in rats after oral administration of 50 mg/kg dose after 4 hours. The class given is functional. In a few lines: as §1
Series [4] concerns Rattus norvegicus. The series is described as follows: Inhibition of RPAR administered perorally at 50 mg/kg dose. The conditions noted are these: route oral. The class given is functional. In a few lines: (§2)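 Male Wistar rats (180-200 g), 5-10/group, dosed orally (water with Tween-80 suspension) 1 h before iv sensitization with 1 mg bovine serum albumin; 24-h fasted. 60 min later subplantar challenge with 200 µg anti-BSA in left hindpaw. Paw swelling by mercury displacement plethysmography at 2 h post-challenge.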

Series [5] relates to Rattus norvegicus. The series is described as follows: Inhibition of RPAR administered perorally at 100 mg/kg dose. The class given is functional. The conditions noted are these: route oral. In a few lines:
as §2

Series [6] relates to Rattus norvegicus. The series is described as follows: Inhibition of RPAR administered perorally at 25 mg/kg dose. The class given is functional. The conditions noted are these: route oral. In a few lines:
as §2

Series [7] concerns Rattus norvegicus. The series is described as follows: Compound was tested for urinary volume excretion in conscious rat at the dose of 1.0 mg/kg expressed as urinary excretion in treated rats/urinary excretion in control rats. The class given is ADME, organism-based, Urine. The arrangement: dose 1 mg/kg. The conditions noted are these: in vivo. A digest of the protocol: (§3)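 Male rats (~160 g) fasted 24 h, water withheld 1.5 h; oral gavage of compound (0.3-100 mg/kg) in 25 mL/kg saline with 0.5% carboxymethylcellulose; 5 h urine collection in metabolism cages. Urine volume, Na+ and K+ (flame photometry) expressed as treated/control excretion ratio.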

For series [8], the system named is Rattus norvegicus. The series is described as follows: Compound was tested for urinary volume excretion in conscious rat at the dose of 10 mg/kg expressed as urinary excretion in treated rats/urinary excretion in control rats. The conditions noted are these: in vivo. The arrangement: dose 10 mg/kg. The class given is ADME, organism-based, Urine. In a few lines:
as §3

A short description of series [9]: Potassium salt excretion in conscious rat at the dose of 0.3 mg/kg expressed as urinary excretion in treated rats/urinary excretion in control rats. The conditions noted are these: in vivo. It counts as ADME, organism-based, Urine. The arrangement: dose 0.3 mg/kg. In a few lines: as §3
Series [10] is described as follows: Sodium salt excretion in conscious rat at the dose of 30 mg/kg expressed as urinary excretion in treated rats/urinary excretion in control rats. The class given is ADME, organism-based, Urine. The arrangement: dose 30 mg/kg. The conditions noted are these: in vivo. A digest of the protocol:
as §3

Series [11] is described as follows: Sodium salt excretion in conscious rat at the dose of 100 mg/kg expressed as urinary excretion in treated rats/urinary excretion in control rats. It counts as ADME, organism-based, Urine. Also noted: dose 100 mg/kg. The conditions noted are these: in vivo. In a few lines: as §3
Series [12] is described as follows: Potassium salt excretion in conscious rat at the dose of 3.0 mg/kg expressed as urinary excretion in treated rats/urinary excretion in control rats. It counts as ADME, organism-based, Urine. The arrangement: dose 3 mg/kg. The conditions noted are these: in vivo. A digest of the protocol: as §3
Series [13] can be described thus: Sodium salt excretion in conscious rat at the dose of 3.0 mg/kg expressed as urinary excretion in treated rats/urinary excretion in control rats. The class given is ADME, organism-based, Urine. Also noted: dose 3 mg/kg. The conditions noted are these: in vivo. A digest of the protocol: as §3
Series [14] can be described thus: Sodium salt excretion in conscious rat at the dose of 1.0 mg/kg expressed as urinary excretion in treated rats/urinary excretion in control rats. The class given is ADME, organism-based, Urine. The arrangement: dose 1 mg/kg. The conditions noted are these: in vivo. A digest of the protocol:
as §3

Series [15] can be described thus: Potassium salt excretion in conscious rat at the dose of 1.0 mg/kg expressed as urinary excretion in treated rats/urinary excretion in control rats. The class given is ADME, organism-based, Urine. Also noted: dose 1 mg/kg. The conditions noted are these: in vivo. In a few lines:
as §3

The test system of series [16] is Rattus norvegicus. The series is described as follows: Compound was tested for urinary volume excretion in conscious rat at the dose of 0.3 mg/kg expressed as urinary excretion in treated rats/urinary excretion in control rats. The class given is ADME, organism-based, Urine. Also noted: dose 0.3 mg/kg. The conditions noted are these: in vivo. In a few lines: as §3

The nature of series [17]: Potassium salt excretion in conscious rat at the dose of 100 mg/kg expressed as urinary excretion in treated rats/urinary excretion in control rats. It counts as ADME, organism-based, Urine. Also noted: dose 100 mg/kg. The conditions noted are these: in vivo. A digest of the protocol: as §3
Series [18] is described as follows: Potassium salt excretion in conscious rat at the dose of 30 mg/kg expressed as urinary excretion in treated rats/urinary excretion in control rats. The conditions noted are these: in vivo. The class given is ADME, organism-based, Urine. The arrangement: dose 30 mg/kg. In a few lines: as §3
Series [19] can be described thus: Potassium salt excretion in conscious rat at the dose of 10 mg/kg expressed as urinary excretion in treated rats/urinary excretion in control rats. It counts as ADME, organism-based, Urine. The arrangement: dose 10 mg/kg. The conditions noted are these: in vivo. In a few lines:
as §3

Series [20] is described as follows: Sodium salt excretion in conscious rat at the dose of 10 mg/kg expressed as urinary excretion in treated rats/urinary excretion in control rats. It counts as ADME, organism-based, Urine. Also noted: dose 10 mg/kg. The conditions noted are these: in vivo. A digest of the protocol:
as §3

For series [21], the system named is Rattus norvegicus. The series is described as follows: Compound was tested for urinary volume excretion in conscious rat at the dose of 100 mg/kg expressed as urinary excretion in treated rats/urinary excretion in control rats. The conditions noted are these: in vivo. The arrangement: dose 100 mg/kg. The class given is ADME, organism-based, Urine. In a few lines:
as §3

Series [22] has as its system Rattus norvegicus. The series is described as follows: Compound was tested for urinary volume excretion in conscious rat at the dose of 3.0 mg/kg expressed as urinary excretion in treated rats/urinary excretion in control rats. It counts as ADME, organism-based, Urine. The arrangement: dose 3 mg/kg. The conditions noted are these: in vivo. A digest of the protocol: as §3

Series [23] can be described thus: Sodium salt excretion in conscious rat at the dose of 0.3 mg/kg expressed as urinary excretion in treated rats/urinary excretion in control rats. It counts as ADME, organism-based, Urine. The arrangement: dose 0.3 mg/kg. The conditions noted are these: in vivo. In a few lines:
as §3

Series [24] has as its system Rattus norvegicus. The series is described as follows: Compound was tested for urinary volume excretion in conscious rat at the dose of 30 mg/kg expressed as urinary excretion in treated rats/urinary excretion in control rats. Also noted: dose 30 mg/kg. The conditions noted are these: in vivo. The class given is ADME, organism-based, Urine. A digest of the protocol: as §3

SMILES strings stand for the structures.

`C=CCn1c(N)nc(-c2ccccc2)c(I)c1=O`: the MABP change is on record as -10 mmHg in series [1] and -6 mmHg in series [3]. This compound also showed a Diuretic activity in series [2] of 5.09.
Regarding `CNc1nc(O)c(Br)c(-c2ccccc2)n1`, the inhibition in vivo (in general, the relative decrease from the control value, in per cent) at 50 mg/kg in series [4] was found to be 78%. In series [5], this compound showed an inhibition in vivo at 100 mg/kg of 82%. In addition, at 25 mg/kg the inhibition in vivo in series [6] was 42%.
Regarding `CC(=O)Nc1nc(O)c(I)c(-c2ccccc2)n1`, the MABP change in series [1] came to 9 mmHg; in [3], 3 mmHg.
Turning to `Nc1nc(O)c(I)c(-c2ccccc2)n1`, the values for the MABP change in [1] and in [3] were -12 mmHg and -7 mmHg, respectively. Further, the inhibition in vivo at 50 mg/kg in series [4] turned out to be 3%. Also, in [5], the inhibition in vivo at 100 mg/kg is 8%.
Consider `CN(C)c1nc(O)c(I)c(-c2ccccc2)n1`, for which the MABP change in series [1] is 2 mmHg; in series [3], 1 mmHg.
For the compound `N=C(N)Nc1nc(O)c(Br)c(-c2ccccc2)n1`, the MABP change in [1] was -1 mmHg; in series [3] it was -2 mmHg.
For `Cn1c(=O)[nH]c(-c2ccccc2)c(Br)c1=O`, in that order: 6 mmHg and -1 mmHg.
Turning to `Oc1nc(O)c(Br)c(-c2ccccc2)n1`, the Urinary volume in [7] was 1; in series [8] it was 1.2; in series [16] it was 0.9; in series [21] it was 2.1; in series [22], 1.1; in [24], 1.5. Also, the values for the MABP change in series [1] and in series [3] were 5 mmHg and 6 mmHg, respectively. In addition, the “K+ excretion” value in [9] turned out to be 1; in series [12], 1; in series [15], 1; in series [17] it was 1.8; in series [18], 1.2; in [19], 0.9. Moreover, the “Na+ excretion” value in series [10] turned out to be 1.4; in series [11] it was 1.9; in [13], 1; in series [14], 1.2; in series [20], 1.2; in series [23], 1.2. For the same compound, the inhibition in vivo at 50 mg/kg in series [4] is 46%. Also, in series [2], the Diuretic activity is 3.53. In series [5], this compound displayed an inhibition in vivo at 100 mg/kg of 58%.
For the compound `CC(=O)Nc1nc(O)c(Br)c(-c2ccccc2)n1`, the results for the MABP change in [1] and in series [3] were 1 mmHg and 4 mmHg, respectively.
As to `Nc1nc(=O)c(Br)c(-c2ccccc2)n1O`, the MABP change in series [1] is recorded as -1 mmHg; in series [3], 6 mmHg.
In the case of `Cn1c(-c2ccccc2)c(I)c(=O)[nH]c1=O`, the MABP change in series [1] is recorded as -1 mmHg; in [3] it was 15 mmHg. The inhibition in vivo at 50 mg/kg in series [4] worked out at 44%. For the same compound, the inhibition in vivo at 100 mg/kg in series [5] was found to be 73%. The compound also displayed an inhibition in vivo at 25 mg/kg in series [6] of 33%.
